Like-named read-outs stand apart in the source and are kept apart here.
Assays:
EF-G [1] = target: EF-G (Escherichia coli, UniProt P0A6M8); assay: isothermal titration calorimetry; type: binding
Method in brief: (§1)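 Assay used 6His-tagged E. coli protein, purified with an added Ni-NTA step. ITC ran at 5 or 25°C in pH 7.5 phosphate buffer (5 mM K2HPO4, 95 mM KCl, 5 mM MgCl2, 1 mM DTT, 10% glycerol). G nucleotide or 27-nt SRL RNA (50–500 μM in syringe) was titrated into protein (5–40 μM in cell), some runs with 500 μM nucleotide or 200 μM SRL added. Dilution heat subtracted; one-site nonlinear fit.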

IF2 [2] = target: IF2 (Escherichia coli, UniProt P0A705); assay: isothermal titration calorimetry; type: binding
Sequence of IF2 (Escherichia coli, UniProt P0A705) (P0A705 whole entry): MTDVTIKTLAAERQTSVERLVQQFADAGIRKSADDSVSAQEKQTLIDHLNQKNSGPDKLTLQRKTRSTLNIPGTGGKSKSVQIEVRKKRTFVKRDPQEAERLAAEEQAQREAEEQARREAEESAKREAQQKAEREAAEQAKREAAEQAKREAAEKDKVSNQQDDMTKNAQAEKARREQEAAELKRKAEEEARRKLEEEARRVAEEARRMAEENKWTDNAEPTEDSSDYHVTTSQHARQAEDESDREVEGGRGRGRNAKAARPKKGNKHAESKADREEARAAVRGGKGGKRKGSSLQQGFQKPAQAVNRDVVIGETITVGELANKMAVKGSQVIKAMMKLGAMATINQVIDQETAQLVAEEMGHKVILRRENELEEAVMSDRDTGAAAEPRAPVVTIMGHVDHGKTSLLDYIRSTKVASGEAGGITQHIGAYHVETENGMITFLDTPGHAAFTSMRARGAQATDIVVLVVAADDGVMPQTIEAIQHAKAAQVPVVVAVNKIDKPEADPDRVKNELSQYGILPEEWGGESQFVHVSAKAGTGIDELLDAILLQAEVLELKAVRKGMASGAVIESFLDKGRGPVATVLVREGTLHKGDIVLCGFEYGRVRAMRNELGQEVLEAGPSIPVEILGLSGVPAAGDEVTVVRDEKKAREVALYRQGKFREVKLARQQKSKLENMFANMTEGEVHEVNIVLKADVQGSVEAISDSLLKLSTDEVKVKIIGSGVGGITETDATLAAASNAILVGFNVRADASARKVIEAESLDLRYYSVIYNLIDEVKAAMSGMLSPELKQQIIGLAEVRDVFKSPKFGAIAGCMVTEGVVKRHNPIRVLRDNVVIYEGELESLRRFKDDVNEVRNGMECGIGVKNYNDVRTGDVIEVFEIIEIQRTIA
Method in brief: as §1

EF-G [3] = target: T1, EF-G (E. coli, UniProt P0A6M8 1-704); assay: ITC
T1 sequence (P0A6M8 whole entry): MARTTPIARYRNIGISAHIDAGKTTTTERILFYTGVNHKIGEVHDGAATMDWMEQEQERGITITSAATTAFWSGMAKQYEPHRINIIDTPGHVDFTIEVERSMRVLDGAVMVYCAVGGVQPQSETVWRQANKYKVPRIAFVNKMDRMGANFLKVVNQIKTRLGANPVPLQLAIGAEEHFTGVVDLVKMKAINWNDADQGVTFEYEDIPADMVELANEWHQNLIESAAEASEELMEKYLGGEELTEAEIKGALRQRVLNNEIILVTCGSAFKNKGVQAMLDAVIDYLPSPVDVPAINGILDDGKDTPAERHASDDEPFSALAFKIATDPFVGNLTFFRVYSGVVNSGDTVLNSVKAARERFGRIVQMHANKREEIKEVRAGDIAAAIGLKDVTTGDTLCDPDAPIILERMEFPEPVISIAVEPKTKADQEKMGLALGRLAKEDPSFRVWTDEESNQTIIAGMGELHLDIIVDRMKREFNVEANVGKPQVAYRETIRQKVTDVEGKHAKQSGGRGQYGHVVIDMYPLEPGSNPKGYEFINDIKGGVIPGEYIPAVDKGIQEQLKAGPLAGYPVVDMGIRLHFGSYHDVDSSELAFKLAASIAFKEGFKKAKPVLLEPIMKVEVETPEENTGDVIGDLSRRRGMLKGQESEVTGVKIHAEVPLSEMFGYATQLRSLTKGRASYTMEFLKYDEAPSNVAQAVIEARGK

IF2 [4] = target: T2, IF2 (E. coli, UniProt P0A705 1-890); assay: ITC
T2 sequence (P0A705 whole entry): as the sequence (P0A705 whole entry) above

EF-G [5] = target: T1, EF-G; assay: ITC; remark: listed apart in the source
IF2 [6] = target: T2, IF2; assay: ITC; remark: listed apart in the source
EF-G [7] = target: T1, EF-G; assay: ITC; remark: listed apart in the source

Sequence of EF-G (Escherichia coli, UniProt P0A6M8) (P0A6M8 2-704): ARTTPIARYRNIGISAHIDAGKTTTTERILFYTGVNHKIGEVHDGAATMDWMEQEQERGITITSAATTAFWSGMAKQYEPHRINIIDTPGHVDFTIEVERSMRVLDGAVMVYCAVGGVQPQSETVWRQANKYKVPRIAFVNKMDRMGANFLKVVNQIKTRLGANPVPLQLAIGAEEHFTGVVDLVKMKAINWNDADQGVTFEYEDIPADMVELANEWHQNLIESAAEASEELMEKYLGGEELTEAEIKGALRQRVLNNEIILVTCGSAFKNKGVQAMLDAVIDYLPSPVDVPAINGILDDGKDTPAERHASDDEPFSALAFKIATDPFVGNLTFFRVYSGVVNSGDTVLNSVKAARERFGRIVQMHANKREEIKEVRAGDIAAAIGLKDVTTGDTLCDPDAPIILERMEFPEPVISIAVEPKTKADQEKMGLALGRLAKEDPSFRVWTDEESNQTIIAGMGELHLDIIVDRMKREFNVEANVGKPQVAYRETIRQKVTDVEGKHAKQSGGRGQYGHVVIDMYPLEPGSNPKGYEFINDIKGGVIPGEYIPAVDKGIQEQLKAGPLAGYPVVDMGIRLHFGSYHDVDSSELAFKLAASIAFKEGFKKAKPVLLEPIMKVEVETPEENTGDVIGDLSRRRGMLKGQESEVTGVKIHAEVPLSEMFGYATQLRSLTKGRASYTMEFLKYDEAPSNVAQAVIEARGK

| Molecule | Kd (EF-G [1]) [nM] | Kd (IF2 [2]) [nM] | Kd (EF-G [3]) [nM] | Kd (IF2 [4]) [nM] | Kd (EF-G [5]) [nM] | Kd (IF2 [6]) [nM] | Kd (EF-G [7]) [nM] |
| --- | --- | --- | --- | --- | --- | --- | --- |
| Nc1nc2c(ncn2[C@@H]2O[C@H](COP(=O)(O)OP(=O)(O)OP(=O)(O)O)[C@@H](O)[C@H]2O)c(=O)[nH]1 [GTP] | 2700 | 6700 |  |  |  |  |  |
| Nc1nc2c(ncn2[C@@H]2O[C@H](COP(=O)(O)OP(=O)(O)O)[C@@H](O)[C@H]2O)c(=O)[nH]1 [GDP] | 1800 | 1600 |  |  |  |  |  |
| GGGCUCCUAGUACGAGAGGACCGGAGU (structured_RNA) [SRL RNA wt (27 nt)] |  |  | 3700 | 1000 | 5900 | 670 | 4200 |

Source: paper PMC3496166 (Scientific Reports, 2012)
